Assay results taken from PMC4277779 (Journal of the American Chemical Society, 2014).
Non-standard residues stand in square brackets, D forms with d. No end group written: not given here. Orn = NCCC[C@H](N)C(=O)O

Tests used:
[1] = ΔδCαH-based β-hairpin population and thermodynamic analysis by NMR; type: physicochemical; conditions: relative to parent peptide I, 4 °C, pH 3.8; for ΔΔGfold: calculated for each reporter position and averaged
Method in brief: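 NMR samples were prepared in 100 mM acetate buffer, pH 3.8.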

[2] = Far-UV circular dichroism: effects of pH and temperature; type: physicochemical; conditions: 4 to 20 to 37 °C, phosphate buffer
Method in brief: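 Far-UV CD spectra of the test peptides were recorded in phosphate buffer (pH 7.0) and in the NMR buffer (100 mM acetate, pH 3.8). A temperature series at 4, 20 and 37 °C was run in phosphate buffer.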

[3] = 4 °C, cited from earlier work
[4] = aqueous buffer pH 3.8, ref 9a (Syud et al.)

Substance	effect of residue replacement on β-hairpin population (in words) [1]	ΔΔGfold [1]	effect of temperature on far UV CD (in words) [2]	population of the β-hairpin conformation ([3]; aqueous buffer pH 3.8, NMR, ref 9b) [%]	β-hairpin population at reporter position Ile 10 [3, 4] [%]	β-hairpin population at reporter position Orn 8 [3, 4] [%]	β-hairpin population at reporter position Val 3 [3, 4] [%]	β-hairpin population at reporter position Val 5 [3, 4] [%]
Arg-Tyr-Val-Glu-Val-DPro-Gly-Orn-TO+-Ile-Leu-Gln-NH2 [Peptide II]	little effect on β-hairpin population	+0.1 ± 0.2 kcal/mol						
Arg-Tyr-Val-Glu-Val-DPro-Gly-Orn-TS+-Ile-Leu-Gln-NH2 [Peptide III]	enhanced β-hairpin population	–0.5 ± 0.4 kcal/mol	does not significantly alter					
Arg-Tyr-Val-TS--Val-DPro-Gly-Orn-Lys-Ile-Leu-Gln-NH2 [Peptide IV]	enhanced β-hairpin population	–0.6 ± 0.3 kcal/mol	does not significantly alter					
RYVEV[dP]G[Orn]KILQ-NH2 [Peptide I]			does not significantly alter	~68	59	65	70	76
